Results: PubChem BioAssay AID652011 (Sanford-Burnham Center for Chemical Genomics, 2013)
Several values for one entry are separate records, joined by “and”; a condition that tells them apart may be missing. Equal values may be shown once.

molecular target: Hypoxia-inducible factor 1-alpha (Homo sapiens) (UniProt Q16665); assay: HIF-1a and HIF-2a reporter inhibitors, SAR follow-up, cell-based, luminescence, MIAPaCa-2, 786-0, panel (AID 652011); conditions: MIAPaCa-2/PANC HIF reporter, luciferase luminescence, desferoxamine, overnight, HIF1a, run 1; at 99 µM (top of the series)
How it was run: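 Reagent: Desferoxamine added before compound | Doses: Compounds from 10 mM and 0.3125 mM stocks, 1% DMSO final | Times: Overnight seeding and compound exposure, 37 °C, 5% CO2, 10-min detection | Measured by: One-Glo luciferase luminescence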

Chain of Hypoxia-inducible factor 1-alpha (Homo sapiens) (Q16665 whole entry, looked up): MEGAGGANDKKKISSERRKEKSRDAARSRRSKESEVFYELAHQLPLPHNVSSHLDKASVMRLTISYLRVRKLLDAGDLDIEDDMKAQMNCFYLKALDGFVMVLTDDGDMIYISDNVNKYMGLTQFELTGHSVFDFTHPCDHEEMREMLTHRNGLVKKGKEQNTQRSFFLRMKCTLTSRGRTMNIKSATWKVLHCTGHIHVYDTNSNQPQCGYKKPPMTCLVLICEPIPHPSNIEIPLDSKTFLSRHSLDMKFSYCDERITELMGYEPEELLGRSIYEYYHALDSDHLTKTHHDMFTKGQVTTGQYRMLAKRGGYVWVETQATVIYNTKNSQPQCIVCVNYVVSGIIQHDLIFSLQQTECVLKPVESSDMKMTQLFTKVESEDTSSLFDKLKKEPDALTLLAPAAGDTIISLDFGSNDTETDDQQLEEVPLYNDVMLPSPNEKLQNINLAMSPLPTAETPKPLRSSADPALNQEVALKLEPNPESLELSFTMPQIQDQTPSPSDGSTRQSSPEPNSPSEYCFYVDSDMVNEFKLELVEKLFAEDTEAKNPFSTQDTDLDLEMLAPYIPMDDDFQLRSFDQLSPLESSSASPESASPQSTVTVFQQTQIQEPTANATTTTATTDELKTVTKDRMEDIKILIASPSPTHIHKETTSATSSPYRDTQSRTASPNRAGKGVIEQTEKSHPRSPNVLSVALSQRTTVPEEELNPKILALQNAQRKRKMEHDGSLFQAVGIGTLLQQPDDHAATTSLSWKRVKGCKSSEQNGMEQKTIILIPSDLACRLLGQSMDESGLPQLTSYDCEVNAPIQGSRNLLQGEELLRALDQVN

Structure (SMILES)	inhibition
CC(C)(C)c1ccc(-c2noc(CCC(=O)Nc3ccccc3)n2)cc1	43%
CC(C)(C)c1ccc(-c2noc(CCC(=O)N3CCOCC3)n2)cc1	-34.2%
CCNC(=O)CCc1nc(-c2ccc(OCC)cc2)no1	-79.8%
CCCCc1ccc(-c2noc(CCC(=O)NC3CC3)n2)cc1	2.18%
CCNC(=O)CCc1nc(-c2cccc(OC)c2)no1	-42.1%
CCCCc1ccc(-c2noc(CCC(=O)NC(C)CC)n2)cc1 (stereo not given)	29.2%
CC(C)(C)c1ccc(-c2noc(CCC(=O)Nc3cccnc3)n2)cc1	98.9%
CC(C)(C)c1ccc(-c2noc(CCC(=O)NC3CCCCC3)n2)cc1	41.6%
CC(C)CNC(=O)CCc1nc(-c2ccc(C(C)(C)C)cc2)no1	-21.6%
CCNC(=O)CCc1nc(-c2ccc(C(C)(C)C)cc2)no1	-11.3% and -13.8%
CCCCc1ccc(-c2noc(CCC(=O)NCC)n2)cc1	-6.32%
CCNC(=O)CCc1nc(-c2cccc(F)c2)no1	-22%
CC(C)c1ccc(-c2noc(CCC(=O)NC3CC3)n2)cc1	-58.4%
O=C(O)CCc1nc(-c2ccccc2)no1	4.64%
CCc1ccc(-c2noc(CCC(=O)NC(C)(C)C)n2)cc1	-38.3%
CCc1ccc(-c2noc(CCC(=O)NC(C)CC)n2)cc1 (stereo not given)	-51.7%
CCN(CC)C(=O)CCc1nc(-c2ccc(C(C)(C)C)cc2)no1	-20.8% and 47.7%
CCNC(=O)CCc1nc(-c2cccc(C)c2)no1	-31.4%
CC(C)(C)c1ccc(-c2noc(CCC(=O)N3CCCCC3)n2)cc1	102%
CC(C)(C)c1ccc(-c2noc(CCC(=O)O)n2)cc1	94.7%
